In ChEMBL document CHEMBL1156727, “Synthesis and evaluation of curcumin analogues as potential thioredoxin reductase inhibitors” (Bioorg Med Chem, 2008) one finds IC50, GC50 and Activity data, which are given here for 21 compounds.

Active and inactive are the calls of the source. The calls are words filed in the database; no cut-off is given here.

Experiment [1] can be described thus: Inhibition of TrxR preincuabatd for 4 mins.
Experiment [2] has as its system A549. Description: Cytotoxicity against TrxR overexpressing human A549 cells after 48 hrs by MTT assay. The experiment is classed as functional. Summed up:
(§1)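 Cells grown in RPMI 1640 with 10% fetal calf serum, penicillin/streptomycin and 2 mM L-glutamine at 37 °C under 5% CO2. Seeded 1×10⁴/well and left overnight, then exposed 48 h to 0–100 µM. MTT was added for 4 h at 37 °C and formazan dissolved in DMSO, read at 570 nm. Run in quadruplicate; GC50 is the concentration giving 50% of control viability.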
(Tetrazolium assays rely on reduction of a dye to a coloured formazan, in cell work by metabolically active cells.)

Experiment [3] has as its system A549. In words: Cytotoxicity against TrxR overexpressing human cis-diammine-dichloroplatinum (II)-resistant A549 cells after 48 hrs by MTT assay. It is filed as functional. Summed up: as §1
Experiment [4] relates to MCF7. Description: Cytotoxicity against TrxR overexpressing human doxorubicin-resistant MCF7 cells after 48 hrs by MTT assay. The experiment is classed as functional. Put shortly: as §1
For experiment [5], the system named is HepG2. Description: Cytotoxicity against TrxR overexpressing human HepG2 cells after 48 hrs by MTT assay. It is filed as functional. Put shortly: as §1
Experiment [6] concerns the target T1, Thioredoxin reductase (Homo sapiens) (UniProt Q16881+Q9NNW7+Q86VQ6). Description: Inhibition of TrxR in human HeLa cells at 50 uM after 12 hrs by insulin reduction assay. It is filed as cell-based. Summed up: (§2)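 Cells (1.5×10⁶) in RPMI 1640 were exposed 12 h; controls got <1% DMSO. Cells were trypsinized and lysed in Tris pH 7.4/Triton/deoxycholate/SDS buffer with protease inhibitors, then spun at 16,000g. Lysate was incubated 30 min at 37 °C with 2.5 mg/ml bovine insulin, NADPH and Trx in HEPES/EDTA pH 7.4. The reaction was stopped with guanidine-HCl/DTNB and read at A412. A no-Trx mixture served as background; activity is % of control, n≥3.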

For experiment [7], the target named is T1, Thioredoxin reductase (Homo sapiens). Description: Inhibition of TrxR in human MCF7 cells at 50 uM after 12 hrs by insulin reduction assay. It is filed as cell-based. Put shortly: as §2
The nature of experiment [8]: Inhibition of TrxR preincuabatd for 2 hrs followed by ultrafiltration.
A short description of experiment [9]: Inhibition of TrxR preincuabatd for 2 hrs.

The term IC50 denotes the concentration that inhibits the measured activity by half. Higher therefore signals weaker potency. With `O=C(/C=C(O)/C=C/c1ccc(O)cc1)/C=C/c1ccccc1Br`, the IC50 in experiment [1] amounted to 50 µM.

In the case of `COc1cc(/C=C/C(O)=C/C(=O)/C=C/c2ccc(CO)o2)ccc1O`, the GC50 was greater than 100 µM in experiment [2], 35.8 µM in [3], 10.6 µM in [4] and greater than 100 µM in experiment [5]. This compound also came in with an IC50 in experiment [1] of 1 µM.

Consider `O=C(/C=C/c1ccc(O)cc1)CC(=O)/C=C/c1ccc(O)cc1` [BISDEMETHOXYCURCUMIN], for which the 50% inhibitory concentration (IC50) in experiment [1] was greater than 100 µM.

As to `COc1cc(/C=C/C(O)=C/C(=O)/C=C/c2ccc(O)cc2)ccc1O` [DEMETHOXYCURCUMIN], in [1], half-maximal inhibition (IC50) required 20 µM.

With `COc1cc(/C=C/C(=O)/C=C(O)/C=C/c2ccc(C)o2)ccc1O`, the GC50 in experiment [2] was greater than 100 µM; in experiment [3], 39.4 µM. The compound also returned an IC50 in experiment [1] of 0.5 µM.

Take `COc1cc(/C=C2\CCC/C(=C\c3ccc(O)cc3)C2=O)cc(OC)c1OC`: 24.9 µM corresponded to half-maximal inhibition in experiment [1] (IC50).

For `O=C(/C=C(O)/C=C/c1ccco1)/C=C/c1ccco1`, the results for the GC50 in [2] and in [4] were 66.4 µM and 33.6 µM, respectively. Also, in [1], the IC50 was 1.6 µM.

`COc1ccc(/C=C/C(=O)/C=C(O)/C=C/c2ccc(OC)c(OC)c2)cc1OC` [DIMETHYLCURCUMIN] had a half-maximal inhibitory concentration (IC50) in experiment [1] greater than 100 µM.

On to `COc1ccc(/C=C/C(=O)/C=C(O)/C=C/c2ccc(OC)cc2)cc1`, for which the GC50 in experiment [3] and in [4] was greater than 100 µM each time. Moreover, the IC50 in experiment [1] was greater than 100 µM.

On to `Cc1ccc(/C=C/C(=O)/C=C(O)/C=C/c2ccc(C)o2)o1`, for which the outcome in experiment [6], in experiment [7] and in [8] was Active. In addition, the GC50 is 52.9 µM in experiment [2], 59.6 µM in experiment [3], 48.5 µM in experiment [4] and greater than 100 µM in experiment [5]. The same compound came in with an IC50 in experiment [1] of 0.3 µM.

With `O=C(/C=C(O)/C=C/c1ccc(CO)o1)/C=C/c1ccccc1`, the GC50 in experiment [5] is greater than 100 µM. In experiment [1], this compound displayed an IC50 of 1.3 µM.

In turn, `COc1cc(/C=C/C(=O)/C=C(O)/C=C/c2ccc(O)cc2)cc(OC)c1OC` returned a GC50 in experiment [2] of 60.1 µM. The same compound displayed an IC50 in experiment [1] of 13.8 µM.

For `COc1cc(/C=C/C(O)=C/C(=O)/C=C/c2ccccc2)ccc1O`, the IC50 in experiment [1] stood at 57 µM.

In turn, `O=C(/C=C(O)/C=C/c1cccs1)/C=C/c1ccc(O)cc1` returned an IC50 in experiment [1] of 20 µM.

With `CN(C)c1ccc(/C=C/C(=O)/C=C(O)/C=C/c2ccc(CO)o2)cc1`, the GC50 in [5] was greater than 100 µM. In experiment [1], this compound showed an IC50 of 62.2 µM.

Turning to `COc1ccc(/C=C/C(=O)/C=C(O)/C=C/c2ccc(CO)o2)cc1`, the figures for the GC50 in experiment [3], in [4] and in [5] were 12.1 µM, 10 µM and greater than 100 µM, respectively. Further, in experiment [1], the IC50 was 0.8 µM.

For the compound `O=C(/C=C(O)/C=C/c1ccc(O)cc1)/C=C/c1ccccc1`, the GC50 in experiment [2] stood at 41.3 µM. In addition, the IC50 in experiment [1] stood at 23.3 µM.

On to `COc1cc(/C=C2\CCC/C(=C\c3ccc(O)cc3)C2=O)ccc1O`, for which, in experiment [2], the GC50 was greater than 100 µM. Further, the IC50 in [1] was found to be 5.1 µM.

`O=C(/C=C(O)/C=C/c1ccccc1)/C=C/c1ccccc1`: in experiment [1], the IC50 is greater than 100 µM.

As to `COc1cc(/C=C/C(=O)CC(=O)/C=C/c2ccc(O)c(OC)c2)ccc1O` [CURCUMIN], the concentration for half-maximal inhibition (IC50) in [9] was determined as 4.2 µM; in experiment [1], 38.3 µM. In addition, the values for the GC50 in [2] and in experiment [3] were 18.2 µM and 73 µM, respectively.

In the case of `COc1cc(/C=C/C(=O)/C=C(O)/C=C/c2ccc(CO)o2)cc(OC)c1OC`, the GC50 in [2] and in experiment [5] was greater than 100 µM each time. The same compound registered an IC50 in [1] of 2 µM.
